APP 5'UTR act = activators of APP 5'UTR luciferase reporter, primary screen, SH-SY5Y cells; SH-SY5Y APP 5'UTR luciferase reporter, luminescence; zero percent = DMSO vehicle wells; activation, % at 2 µM; 1% of 190,000 active;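 active = activation above a set limit, based on mean plus 3 SD of controls, cut at about 140% in these data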
STAT1 act = STAT1 signaling activators, primary screen, cell-based, HTS, luciferase reporter | NIH 3T3 STAT1-luciferase reporter, IFN-gamma, luminescence; 100% = IFN-gamma alone, no compound | activation (% of control), % at 5.5 µM | 2.6% of 200,000 active;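 active = activation above the screen-wide mean activation plus 3 SD, cut at about 130% in these data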;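 also: raw ratio to IFN-gamma control signal so 100% means no change and 0% no light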
FLuc stim CS = FLuc activators, initial screening, artefact control for FLuc-dependent activation tests, biochemical, ATPlite luminescence; ATPlite luciferase biochemical, 10 min; 0 = ATP-free wells, 1 = DMSO control; activation factor at 10 µM; 200,000 tested, under 10 active; AID 1027, 2008;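 active = luciferase activation factor, scaled between plate controls, of at least 2 with compound at 10 µM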
Target sequence (P08659 whole entry, looked up): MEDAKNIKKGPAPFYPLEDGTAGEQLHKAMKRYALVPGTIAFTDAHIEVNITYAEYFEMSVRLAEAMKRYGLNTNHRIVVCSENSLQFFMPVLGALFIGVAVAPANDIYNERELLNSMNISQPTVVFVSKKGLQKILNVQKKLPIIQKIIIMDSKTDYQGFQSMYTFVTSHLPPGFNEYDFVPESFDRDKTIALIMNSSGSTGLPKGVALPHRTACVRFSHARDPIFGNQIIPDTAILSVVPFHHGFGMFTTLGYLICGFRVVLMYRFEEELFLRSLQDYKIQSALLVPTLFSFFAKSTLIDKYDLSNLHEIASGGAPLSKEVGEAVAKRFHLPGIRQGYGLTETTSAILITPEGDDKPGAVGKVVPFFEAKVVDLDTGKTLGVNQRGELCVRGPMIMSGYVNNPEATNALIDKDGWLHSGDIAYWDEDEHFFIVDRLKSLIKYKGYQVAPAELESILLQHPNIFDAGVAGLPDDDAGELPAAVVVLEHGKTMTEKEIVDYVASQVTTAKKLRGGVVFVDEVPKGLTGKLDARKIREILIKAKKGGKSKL
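test system = cell-free luciferase reagent | medium = PBS as buffer for the ATP substrate | dosing = test compounds dosed from 2 mM stocks in 100% DMSO | incubation = 10 min at ambient temperature | detection = luminescence measurement of luciferase light output | benchmarks = low control with PBS replacing ATP, high control enzyme plus ATP without compound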
NF-kB expr up = activators of NF-kB expression in neurons, primary screen, cell-based, HTS | human neuronal cells, NF-kB reporter expression; active compounds read high | fold change at 12.5 µM | 1.6% of 190,000 active; in the data active = fold change above about 3.3
APP transl inh = inhibitors of APP translation via 5'UTR reporter, primary screen, APP 5'UTR luciferase, SH-SY5Y cells. SH-SY5Y APP 5'UTR-luciferase reporter, luminescence. inhibition, % at 2 µM. 0.82% of 190,000 active. AID 1285, 2008;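 active = inhibition above a set limit, derived from the sample mean plus 3 SD, cut at about 45% in these data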
FLuc inh counter = firefly luciferase enzyme inhibitors, primary screen, artefact control for luciferase-based inhibitor screens, biochemical, luminescence, ATPLite; Luciferin 4-monooxygenase (Photinus pyralis), P08659; 10 min; inhibition, % at 10 µM; 1.5% of 200,000 active; AID 1006, 2008;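 active = inhibition above about 50% when tested at 10 µM, limit read from the data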
* hit, by the source's call; . = no result shown. Sampled rows, rich in hits. Any-hit rate of the full collection: about 4.8%.

SMILES | APP 5'UTR act | STAT1 act | FLuc stim CS | NF-kB expr up | APP transl inh | FLuc inh counter
COc1ccc(/C=N/NC(=O)CO/N=C(\C)c2cccs2)cc1 | 8 | 106 | 0.9 | 1.1 | -8 | 6
CC(=O)c1cccc(Nc2nc(=O)c3cccnc3s2)c1 | -13 | 103 | 1.1 | 3.4* | 13 | -6
COCCN=c1scc(-c2ccco2)n1/N=C/c1ccc(O)c(O)c1O | 1 | 78 | 0.9 | 1.2 | -1 | 13
CCCC(=O)NC(c1ccc(OC)c(OC)c1)c1cc(Cl)c2cccnc2c1O (configuration not stated) | -53 | 101 | 1 | 0.95 | 53* | -3
COCc1c(C(=O)N/N=C/c2cccc3ccccc23)nnn1-c1nonc1N | -9 | 106 | 1 | 1.1 | 10 | 4
Cc1ccc2nc(NC(=S)NC(=O)c3ccco3)sc2c1 | 163* | 125 | 0.1 | 1.4 | -163 | 90*
Cc1ccccc1-c1cc2c(nn1)-c1ccccc1C2=O | 17 | 88 | 0.2 | 0.96 | -17 | 77*
CCCCSc1nsc(NC(C)=O)n1 | 142* | 127 | 0.9 | 3.2 | -142 | 6
O=C(NCCc1ccccc1)C(=Cc1ccc(C(=O)O)cc1)C(=O)NCCc1ccccc1 | 0 | 95 | 1 | 1 | 0 | -4
C#CCN1C(=O)C(O)(c2c(C)[nH]c3ccccc23)c2ccccc21 (configuration not stated) | 24 | . | . | . | -24 | .
CCCc1c(C)nn(C(=O)/C(C#N)=N/Nc2ccccc2[N+](=O)[O-])c1C | 65 | 109 | 1 | 0.91 | -64 | -1
NC(=O)c1cc(Cc2ccccc2)sc1NC(=O)c1ccco1 | 84 | 142* | 1 | 3.4* | -84 | 0
Cc1ccc2c(Cl)c(C(=O)Nc3cccnc3)sc2c1 | 169* | 122 | 0.3 | 2.8 | -169 | 66*
COc1ccc(CSc2n[nH]c(C)n2)cc1[N+](=O)[O-] | -15 | 100 | 1 | 1 | 15 | -2
CCN(CC)c1ccc(NC(=O)c2ccco2)c(C)c1 | 9 | 101 | 1 | 1.7 | -9 | -2
Cc1cc(C(=O)COC(=O)c2ccncc2)c(C)n1Cc1ccco1 | 25 | 129* | 0.2 | 0.6 | -25 | 79*
CCCN1C(=O)/C(=C2\SC(N3CCCCC3)=NC2=O)c2ccccc21 | 20 | 127 | 0.3 | 0.72 | -20 | 71*
CCOC(=O)C(=Cc1ccc(OCc2ccc([N+](=O)[O-])cc2)c(OC)c1)C(=O)OCC | 10 | 113 | 1 | 3.6* | -10 | 1
Cc1cc(NC(=S)NC(=O)c2ccccc2)ccc1-c1cc2ccccc2oc1=O | -69 | 100 | 1 | 1.1 | 69* | 0
CCOc1ccc(NC(=O)c2ccc(NC(=O)COC(=O)Cc3ccc(OC)cc3)cc2)cc1 | 107 | 136* | 1.1 | 1.7 | -107 | -5
Oc1c(C(Nc2ccccn2)c2ccccn2)ccc2cccnc12 (configuration not stated) | -26 | 94 | 1 | 7* | 26 | -2
COc1ccc(-c2cc(CS(=O)(=O)c3ccccc3)on2)cc1 | 117 | 142* | 0.7 | 3 | -118 | 29
COC(=O)N/N=C/c1cn(Cc2ccccc2Cl)c2ccccc12 | 5 | 94 | 1.1 | 1 | -5 | -5
N/C(=N\OC(=O)COc1ccc(Br)cc1Cl)c1cccnc1 | 62 | 127 | 0.7 | 1.6 | -62 | 32
O=C(c1ccco1)N1CCN(C(=O)N2c3ccccc3Sc3ccccc32)CC1 | -93 | 101 | 1 | 4.7* | 93* | 0
CCCn1c(NC(=O)c2ccccc2)nc2ccccc21 | -5 | 102 | 1 | 0.99 | 5 | -4
CC(C)Cc1ccc(/C=C/C(=O)NC2CC2)cc1 | 63 | 147* | 0.8 | 3.2 | -63 | 24
O=C1CC(/C=C/c2ccccc2)=Nc2ccccc2N1 | 128 | 142* | 0.7 | 4* | -128 | 30
CCOc1ccc(N(CC(=O)N/N=C/c2cccnc2)S(C)(=O)=O)cc1 | -9 | 98 | 1 | 1 | 9 | -4

Screens from PubChem.
